Data from ChEMBL document CHEMBL4513216, “Probing the Open Global Health Chemical Diversity Library for Multistage-Active Starting Points for Next-Generation Antimalarials” (ACS Infect Dis, 2020).

Assay: Toxicity liver stage against HepG2, at 10uM
Type: cell-based
Parameters: test concentration 10 uM, cell line HepG2-A16-CD81EGFP
Conditions: human, HepG2-A16-CD81EGFP cells; read-out: INHIBITION
Summary of the method: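 Uninfected HepG2-A16-CD81EGFP cells, 3 × 10^3 per well, 1536-well, plated on prespotted compound at 10 μM final, parasite-free screening media added to match infected plates; puromycin 10 μM positive, DMSO 0.5% negative; run in parallel with 48 h PbLuc assay at 37 °C, 5% CO2; viability by CellTiter-Glo luminescence, normalized to controls.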

Compound	cytotoxicity at 10 µM
N#Cc1c2n(c3c(=O)[nH]cnc13)CCCC2	2.45%
CC(=O)N1CCC(NC2(Cc3cc(CN(C)C)on3)COC2)CC1	-1.38%
COCCNC(=O)C1CC(=O)N(c2n[nH]c3cccc(F)c23)C1 (stereo not drawn)	3.23%
CN(C)C(CNS(=O)(=O)c1cc(F)ccc1F)c1cccn1C (stereo not drawn)	1.33%
O=C(c1cnccn1)N1CC(S(=O)(=O)c2ccc(Cl)cc2)C1	-2.3%
CCN1C[C@@H]2CN(S(=O)(=O)c3cccs3)C[C@@H]2C1=O	-2.42%
CCN(C)C(=O)c1cc(-c2cn(C(C)C)cn2)n2ccccc12	-1.16%
CN1C(=O)CC2(CCNCC2)c2ccccc21	-3.92%
COCC(=O)N1CCC2(CC1)CC(N1CCOCC1)c1ccc(C)cc12 (stereo not drawn)	-116%
CN1CCC2(Cc3ccccc3NC2=O)C1 (stereo not drawn)	9.82%
CSCC[C@H](NC(=O)Cn1ccc2c(Cl)cccc21)C(=O)O	4.18%
Cn1cccc1CNC(=O)CCCc1nnc2ccccn12	-5.77%
O=C(c1cn(-c2cc(N3CCOCC3)ncn2)cn1)N1CCSCC1	-18.3%
Cc1cccc(CS(=O)(=O)NCC(O)Cc2ccccc2)c1 (stereo not drawn)	-19.5%
O=C(O)c1cc2c(nc1O)CC(c1cccc(Cl)c1)CC2=O (stereo not drawn)	9.56%
CCC(CO)NC(=O)c1ccc2ccc(N(C)CC3CC3)n2c1 (stereo not drawn)	4.82%
Cc1cccc(CN2C[C@@H]3CCCO[C@@H]3[C@H](NS(C)(=O)=O)C2)n1	-8.06%
Nc1nnnn1NCc1ccccc1C(F)(F)F	5.56%
CC(C)n1cc(N2CC(C(=O)N3CCC(C(N)=O)CC3)CC2=O)cn1 (stereo not drawn)	-4.51%
COCCCNC(=O)c1cc(C(C)C)nc(N2CCCC2)n1	6.5%
CC(=O)NCc1ccc(-c2ccccc2C(=O)O)cn1	1%
CCN(CC)S(=O)(=O)N1C[C@@H](O)[C@H](Oc2cccc(F)c2)C1	9.73%
Cc1ccc(CC2COCCN(S(C)(=O)=O)C2)nc1 (stereo not drawn)	-0.56%

Compound	cytotoxicity at 10 µM
COc1cccc(-c2ccnc(C3CCNCC3)c2)c1	56.4%
O=c1c(Cc2ccccc2)c(O)ccn1Cc1cccs1	10.2%
Cc1c(C(=O)N2CCC2)nnn1-c1ccc2ncccc2c1	-2.29%
Cc1nc(CSCCC(=O)Nc2cccc(N3CCNC3=O)c2)cs1	5.31%
CC1CS(=O)(=O)CCN1CCCc1ccc(Cl)cc1 (stereo not drawn)	9.28%
CC(C)Oc1cccc(CN(C)C(=O)Cc2ccon2)c1	-2.09%
CCc1ccc(C(NC(=O)CCS(C)(=O)=O)C(C)(C)C)o1 (stereo not drawn)	-3.58%
CCSCCC(C)NC(=O)Nc1cccn(C)c1=O (stereo not drawn)	-2.19%
Cc1nc2cc(F)cc(C(=O)N3CCN(CCO)CC3)c2nc1C	-3.31%
Clc1cncc(N2CCN(Cc3ccon3)CC2)n1	6.94%
Cc1nc(CN2CCc3ccc(S(N)(=O)=O)cc32)oc1C	2.63%
CCc1ccc(C(=O)N2CCCCC2CNS(C)(=O)=O)o1 (stereo not drawn)	-0.95%
COc1ccc(Cl)cc1CCNC(=O)NCc1ccncc1	2.53%
NC(=O)Nc1cccc(CNC(=O)CCCc2ccccc2)c1	-10.1%
O=C1CCCN1CCN1CCCC(c2ccn[nH]2)C1 (stereo not drawn)	-16.7%
Cc1nc(CN2CCCN(Cc3nc4ccccc4o3)CC2)no1	12.3%
O=C(NCCOc1ccc(Cl)cn1)Nc1cccnc1	-2.3%
CCCNC(=O)NCc1ccccc1NS(=O)(=O)c1ccccc1	10.3%
COCc1ccccc1C(=O)N1CCN(C2=NCC(C)(C)S2)CC1	6.11%
CC(C)CNC(=O)CC1OCCc2ccsc21 (stereo not drawn)	-3.49%
Cc1cc(NC(=O)[C@H]2CCCCN2C(=O)OC(C)(C)C)no1	-1.48%
COc1ccc(CN(C)C(=O)NC(C)c2nncn2C)cc1F (stereo not drawn)	-2.85%
CC(C)C(C(=O)N1CCN(Cc2ccccn2)CC1)n1cncn1 (stereo not drawn)	-14.5%

Compound	cytotoxicity at 10 µM
COCCCN1CCC(NC(=O)C2CC2)CC1	-5.02%
CC(C)CNC(=O)CNC(=O)NC(C)COc1ccccc1F (stereo not drawn)	-0.956%
CCS(=O)(=O)NCCCNc1cc(N2CCCC2CO)ncn1 (stereo not drawn)	2.2%
CC(C)Cn1cc(NCc2cscn2)cn1	3.86%
CC(C)C(C)(O)CNc1cccc(F)c1C#N (stereo not drawn)	-8.87%
Cc1noc(C2CCCN(CC(=O)N3CCNC(=O)C3)C2)n1 (stereo not drawn)	-13%
CC(C)n1ccc(=O)nc1SC1CCN(c2ccccc2F)C1=O (stereo not drawn)	11.8%
COc1ccc(N(Cc2ccco2)C(=O)COC(C)C)cc1F	-1.63%
O=C(c1cc[nH]n1)N(Cc1ccc(F)cc1)CC1CC1	-10.8%
CCN(CC)C(=O)COc1ccnc2cc(OC)ccc12	-2.17%
O=C(c1ccc(F)cc1F)N1CCN(C(=O)C2CCCCC2)CC1	-0.876%
OCCn1nnnc1Cc1ccc(Br)cc1	1.54%
CNS(=O)(=O)CCCN1CCCN(Cc2ccccc2)CC1C (stereo not drawn)	9.77%
COc1cccc2c1CCN(C(=O)NCCc1nccn1C)C2	2.38%
N#Cc1ccnc(N2CCN(Cc3cccc(F)c3)CC2)c1	0.795%
CCOc1cccc(C(C)NC(=O)N2CCC(C(N)=O)CC2)c1 (stereo not drawn)	-2.95%
COc1ccc(NC(=O)NC(C)(C)c2noc(C)n2)cc1	-3.42%
Cc1cc(C)c(C(=O)N2CCN(c3ncccc3C#N)CC2)c(=O)[nH]1	-3.28%
CCN(CC)c1ncccc1CNC(=O)c1cnn(CC)c1	-8.2%
CCCOCCN1CCN(c2ncnc3[nH]ccc23)CC1	-6.67%
C=Cc1cccc(CN(Cc2cnn(C)c2)C2CC2)c1	3%
Cn1ncc2c(N3CCN4CCCCC4C3)nc(C3CCCC3)nc21 (stereo not drawn)	-139%
CCC1(C(=O)O)CCCN(CCOCc2ccccc2)C1 (stereo not drawn)	7.33%

Compound	cytotoxicity at 10 µM
CCNc1ncc(CN(Cc2ccccc2)CC(C)CO)cn1 (stereo not drawn)	6.33%
O=C1CCC2(CCN(Cc3cscn3)CC2)CN1CC1CCCO1 (stereo not drawn)	-5.5%
COCC(=O)N(Cc1cccnc1)CC1CCN(C2CCCC2)CC1	1.49%
CCc1nc(N2CCN(Cc3ncccc3C)CC2)c2cnn(C)c2n1	-6.46%
O=C(O)[C@@H]1CN(C(=O)CCN2CCCCC2)C[C@H]1c1ccccc1	1.25%
CCCn1cc(-c2cc(-c3ccoc3)c(C#N)c(N)n2)c(C)n1	5.48%
CCCc1nc(C)cc(N2CCC3(CCC(=O)N(C4CC4)C3)CC2)n1	-5.31%
Cc1cc2nc(-c3ccccc3)cc(NCC3CCS(=O)(=O)C3)n2n1 (stereo not drawn)	1.38%
COc1cccc(OC)c1C(=O)N1C[C@@H](CN(C)C)[C@@H](CO)C1	-4.51%
CC1=NOC(C(=O)N2CCC(O)(c3ccc4nc(C)ccc4c3)CC2)C1 (stereo not drawn)	2.12%
CCOc1cccc(C(C(=O)O)N(C)Cc2cc(C)no2)c1 (stereo not drawn)	4.64%
Cc1cc(N2CCOC(C(F)(F)F)C2)nc(-c2ccccc2)n1 (stereo not drawn)	-1.23%
Cc1cccc(C(=O)N2CCC(Cc3cnc4[nH]ccc4c3)CC2)n1	12.2%
Cc1csc(CNC(=O)N2CCCC(c3nncn3C)C2)n1 (stereo not drawn)	-18.3%
CN(Cc1cnn(C)c1)C(=O)NCCc1ccc2c(c1)OCO2	-12.4%
Cc1cccc(CN2CCN(C(=O)c3cc(C4CC4)[nH]n3)CC2)c1	-5.38%
Cc1ccc(NC2CCN(C(=O)CCNc3ncccn3)CC2)nn1	-7.69%
CCn1ccnc1CN1CCCN(C(=O)c2ccnc(C)n2)CC1	-12.2%
Cc1ccoc1C(=O)NCc1ccnc(OCC(F)(F)F)c1	-7.8%
CC(NC(=O)NCCCc1n[nH]c(N)c1C#N)c1ccc(F)c(F)c1 (stereo not drawn)	-10.2%
Cc1ncc(CN2CCOC(CNc3cccnn3)C2)s1 (stereo not drawn)	-19.8%
CN(Cc1noc(C2CC2)n1)C1CCN(CCS(C)(=O)=O)C1 (stereo not drawn)	-14.9%
CCN1CCN(c2ccc(CNC(=O)c3sccc3C)cn2)CC1	-17.8%

Compound	cytotoxicity at 10 µM
O=C(c1cnc(-c2ncccn2)s1)N1CCCC1Cn1cccn1 (stereo not drawn)	-5.97%
Cc1ccccc1OCCCC(=O)NC(C)c1nnc2n1CCC2 (stereo not drawn)	-11.5%
Cc1nnc(NC(=O)CN2CCCC2c2c(C)nn(C)c2C)s1 (stereo not drawn)	-14.1%
COc1ccccc1CC(=O)N1CCCC(c2cc(C)[nH]n2)C1 (stereo not drawn)	-21%
CCn1cc(NC(=O)NCCc2ccc3c(c2)OCO3)cn1	2.04%
COc1ncccc1C(=O)N1CCCC1c1c(C)nn(C)c1Cl (stereo not drawn)	-9.35%
Cc1cc(C(=O)N2CCCC(n3cncn3)C2)on1 (stereo not drawn)	-22.5%
NC(=O)C1CCCN1c1cc(N2CCc3ccccc3C2)ncn1 (stereo not drawn)	-0.918%
CC(NC(=O)NCc1cccc(N2CCCC2=O)c1)c1ccccc1 (stereo not drawn)	4.52%
CCc1cnc(N2CC[C@H]3[C@@H]2CCC(=O)N3c2cccnc2)nc1	10.4%
CC(C)N1CCC2(C=C(C(=O)NC3CC3)c3ccccc32)CC1	1.29%
CC(C)Nc1nc(O)cc(C2CC(=O)N(Cc3ccccn3)C2)n1 (stereo not drawn)	-16.9%
CCOC1COC2(CCN(Cc3ccc(F)cc3)CC2)C1 (stereo not drawn)	-0.508%
O=C(c1ccc(F)cc1)N1CCC2(CC1)CC(N1CCOCC1)C2	-7.52%
CCc1cnc(N2CC[C@@H]3CN(CCC(C)C)S(=O)(=O)[C@@H]3CC2)nc1	2.38%
Cc1ccc(N[C@@H]2CN(Cc3cc(C)on3)C[C@@H]3CCCO[C@@H]32)nn1	-0.113%
CC[C@@H]1N(Cc2ccc(C)s2)CCC[C@]12CCC(=O)N2C	4.94%
Cc1occc1C(=O)Nc1cccc(C(=O)OCC2CCCN2)c1 (stereo not drawn)	-2.09%
CC1CCN(C(=O)[C@@H]2C[C@@H]3CCN(CC4CCOCC4)C[C@@H]3O2)CC1	7.13%
CCCNc1c(NC(=O)NCCOC)c(=O)oc2ccccc12	-6.23%
CCN(C)S(=O)(=O)N1C[C@H]2CC[C@@H](C1)N(Cc1cscn1)C2=O	11%
